In PMC5836847 (Clinical Pharmacology and Therapeutics, 2017):

How the values were obtained:
[1] = Plasma pharmacokinetics of sildenafil and N-desmethyl-sildenafil; assay type: in vivo, human; settings: for AUCinf, Intrasubject CV / AUClast, Intrasubject CV / Cmax, Intrasubject CV: fixed effect model, sacubitril/valsartan + sildenafil vs. sildenafil alone; for Tmax (median time to reach maximum concentration): single-dose oral administration of sildenafil; for AUC(0-t): AUClast
Outline: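 Male hypertensive patients received single oral sildenafil 50 mg alone (Day 1), then again on Day 8 with sacubitril/valsartan 400 mg q.d. at steady state. Plasma sildenafil and N-desmethyl-sildenafil were profiled after each dose. Outputs were AUCinf, AUClast, T1/2, Cmax and Tmax. Log-transformed parameters went into a fixed-effect model with subject and treatment as factors; combination was test, sildenafil alone reference. Output was back-transformed GMR with 90% CI.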

[2] = cited from earlier work
[3] = Plasma pharmacokinetics of sacubitril/valsartan analytes at steady state; assay type: in vivo, human; settings: for AUCtau,ss, Intrasubject CV / Cmax,ss, Intrasubject CV: fixed effect model; for AUC / Cmax: male, human, oral, Mean ± SD; for AUC / Cmax / Tmax (time of peak concentrations): plasma; for AUC: AUCtau,ss, Sacubitril/valsartan alone (400 mg q.d., steady state, Day 7); for Cmax: Cmax,ss; for Tmax (time of peak concentrations): oral administration of sacubitril/valsartan, steady state
Outline: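 Male hypertensive patients took oral sacubitril/valsartan 400 mg q.d. on Days 3–7, with predose samples on Days 3–6. Plasma sacubitril, sacubitrilat and valsartan were profiled at steady state on Day 7 and on Day 8 with single-dose sildenafil 50 mg. Outputs were AUCtau,ss, Cmax,ss and Tmax,ss. Log-transformed parameters went into a fixed-effect model with subject and treatment as factors; combination was test, monotherapy reference. Output was back-transformed GMR with 90% CI.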

[4] = system: patients with mild-to-moderate hypertension; assay: Safety assessments; assay type: in vivo, human; settings: for safety and tolerability: single-dose sildenafil 50 mg, sacubitril/valsartan 400 mg q.d., coadministration
Outline: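 Adverse events were recorded across three sequential periods in male hypertensive patients: single oral sildenafil 50 mg (Day 1), sacubitril/valsartan 400 mg q.d. (Days 3–7), and both together (Day 8). Events were graded by intensity and by suspected relation to study drug. They were summarised by treatment and visit/time, as number and percentage of subjects by body system and treatment.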

patients with HFrEF = settings: cited from earlier work
healthy subjects = settings: 40 mg and 80 mg doses; cited from earlier work
[5] = cited from earlier work; remark: listed apart in the source
[6] = sacubitril/valsartan and warfarin coadministered; cited from earlier work
[7] = 200 mg twice daily or 400 mg q.d., healthy individuals; cited from earlier work
[8] = plasma, Sacubitril/valsartan + Sildenafil (Day 8)
[9] = plasma, Sildenafil alone (50 mg single dose, Day 1)
[10] = plasma, Sildenafil alone (Day 1)
[11] = coadministration of sacubitril/valsartan and sildenafil vs. sacubitril/valsartan alone
[12] = 400 mg, Sacubitril/valsartan alone (Day 7)
[13] = Sacubitril/valsartan + Sildenafil (Day 8)

Molecule	AUCinf, Intrasubject CV [1] [%]	AUClast, Intrasubject CV [1] [%]	Cmax, Intrasubject CV [1] [%]	Tmax (median time to reach maximum concentration) ([1]; plasma) [h]	decrease in Cmax [3, 11] [%]	AUCtau,ss, Intrasubject CV [3] [%]	Cmax,ss, Intrasubject CV [3] [%]	AUC ([3]; 400 mg) [ng·h/mL]	Cmax [3, 12] [ng/mL]	Cmax [3, 13] [ng/mL]	Tmax (time of peak concentrations) [3] [h]	safety and tolerability [4]	further results
CCCc1nn(C)c2c(=O)[nH]c(-c3cc(S(=O)(=O)N4CCNCC4)ccc3OCC)nc12 [N‐desmethyl‐sildenafil]	15.9	16.4	26.7	1	–	–	–	–	–	–	–	–	decrease in Cmax ([1]; coadministration of sildenafil and sacubitril/valsartan vs. sildenafil alone): 14%; AUCinf, Adjusted geometric mean [1, 8]: 305 ng·h/mL; AUClast, Adjusted geometric mean [1, 8]: 278 ng·h/mL; AUClast, Mean ± SD [1, 8]: 305 ± 133 ng·h/mL; Cmax, Adjusted geometric mean [1, 8]: 75.9 ng/mL; Cmax, Mean ± SD [1, 8]: 84.6 ± 39.3 ng/mL; AUCinf, Mean ± SD [1, 9]: 359 ± 157 ng·h/mL; Cmax, Mean ± SD [1, 9]: 95.1 ± 32.5 ng/mL; AUCinf, Adjusted geometric mean [1, 10]: 327 ng·h/mL; AUClast, Adjusted geometric mean [1, 10]: 297 ng·h/mL; AUClast, Mean ± SD [1, 10]: 331 ± 152 ng·h/mL; Cmax, Adjusted geometric mean [1, 10]: 88.4 ng/mL; terminal half-life (T1/2) ([1]; plasma, sildenafil administered alone): 5.3 ± 1.6 h; terminal half-life (T1/2) ([1]; plasma, sildenafil coadministered with sacubitril/valsartan): 6.2 ± 1.9 h; share of sildenafil's pharmacological effects accounted for [2]: 20%; plasma concentration relative to parent compound ([2]; relative to sildenafil): ~40%; potency relative to parent compound ([2]; relative to sildenafil): ~50%
CCOC(=O)[C@H](C)C[C@@H](Cc1ccc(-c2ccccc2)cc1)NC(=O)CCC(=O)O [Sacubitril]	–	–	–	–	10	12.2	45.3	3400 ± 1000	2470 ± 865	2310 ± 1020	0.5	–	–
C[C@H](C[C@@H](Cc1ccc(-c2ccccc2)cc1)NC(=O)CCC(=O)O)C(=O)O [Sacubitrilat]	–	–	–	–	–	3.75	13	143000 ± 26300	14900 ± 2250	14000 ± 2420	2.0	–	–
Sacubitril/valsartan	–	–	–	–	–	–	–	–	–	–	–	generally safe and well‐tolerated	impact on the pharmacokinetics of the CYP2C9 substrate warfarin [6]: no impact; time to achieve steady-state levels [7]: 3 days

Further lines, with some results ahead:

AUCinf, Intrasubject CV [1] [%]	AUClast, Intrasubject CV [1] [%]	Cmax, Intrasubject CV [1] [%]	Tmax (median time to reach maximum concentration) ([1]; plasma) [h]	decrease in Cmax [3, 11] [%]	AUCtau,ss, Intrasubject CV [3] [%]	Cmax,ss, Intrasubject CV [3] [%]	AUC ([3]; 400 mg) [ng·h/mL]	Cmax [3, 12] [ng/mL]	Cmax [3, 13] [ng/mL]	Tmax (time of peak concentrations) [3] [h]	Molecule	safety and tolerability [4]	further results
23.4	23.4	35.5	0.5	–	–	–	–	–	–	–	CCCc1nn(C)c2c(=O)[nH]c(-c3cc(S(=O)(=O)N4CCN(C)CC4)ccc3OCC)nc12 [Sildenafil]	generally safe and well‐tolerated	half-life ([1]; male, human, plasma, oral, 50 mg): 3.7 ± 1 h; AUC(0-t) ([1]; male, human, plasma, oral, 50 mg, Mean ± SD, plasma, Sildenafil alone (Day 1)): 587 ± 270 ng·h/mL; AUC(0-t) ([1]; male, human, plasma, oral, Mean ± SD, plasma, Sacubitril/valsartan + Sildenafil (Day 8)): 612 ± 297 ng·h/mL; Cmax ([1]; male, human, plasma, oral, Cmax, Mean ± SD, plasma, Sacubitril/valsartan + Sildenafil (Day 8)): 189 ± 99.6 ng/mL; suspected treatment-related AEs of moderate intensity ([4]; per study period): 1 AE; cardiac output (patients with HFrEF; 50 mg sildenafil, patients with HFrEF): increased; safety and tolerability (patients with HFrEF; sildenafil administered to patients with HFrEF): safe and well tolerated; duration of BP-lowering effect postdosing (healthy subjects): 5 h
–	–	–	–	39	28	32.6	33000 ± 12400	5300 ± 1750	3350 ± 1480	2.0	CCCCC(=O)N(Cc1ccc(-c2ccccc2-c2nnn[nH]2)cc1)[C@H](C(=O)O)C(C)C [Valsartan]	–	decrease in AUC [3, 11]: 29%; intersubject variability in pharmacokinetic parameters [5]: 44%
